# Experiment: Toxicity liver stage against HepG2, at 10uM
# Assay type: cell-based
# Set-up: test concentration 10 uM, cell line HepG2-A16-CD81EGFP
# Conditions: human, HepG2-A16-CD81EGFP cells; read-out: INHIBITION
# Method in brief: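 Uninfected HepG2-A16-CD81EGFP cells, 3 × 10^3 per well, 1536-well, plated on prespotted compound at 10 μM final, parasite-free screening media added to match infected plates; puromycin 10 μM positive, DMSO 0.5% negative; run in parallel with 48 h PbLuc assay at 37 °C, 5% CO2; viability by CellTiter-Glo luminescence, normalized to controls.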
row,SMILES,cytotoxicity at 10 µM [%]
1,CC(=O)N1CC[C@H](c2nc3cc(C)ccc3o2)C1,-4.13
2,COc1ccccc1-n1c(C)cc(CNC(=O)NC(C)C)c1C,3.49
3,O=C(c1nc(Cc2c[nH]c3ccccc23)no1)N1CCCC1,7.76
4,Cn1c(C(F)(F)F)nn(CCNC(=O)CCc2ccccc2)c1=O,10.7
5,CN1CC(c2ccccc2)C2(CCN(C(=O)c3cccn3C)CC2)C1=O (stereo not given),3.83
6,COCCN1CCC2(CCCN(c3ncc(F)cn3)C2)C1 (stereo not given),4.71
7,Cc1nc(C)n(CC2CN(S(C)(=O)=O)Cc3nccn3C2)n1 (stereo not given),-140
8,Cc1noc([C@@]23CCO[C@@H]2CCN(C(=O)c2cc(C)[nH]c2C)C3)n1,10.4
9,CCS(=O)(=O)N1CCOC2(CCCN(c3cccc(C#N)c3)C2)C1 (stereo not given),0.341
10,CN(C)c1ncc2c(n1)C1(CCN(Cc3cccnc3)C1)COC2 (stereo not given),9.05
11,COCC1CN(Cc2cccc(C#N)c2)Cc2nccn2C1 (stereo not given),-141
12,COc1cccc2c1ccn2CCC(=O)N1CCC(C(=O)O)CC1,7.08
13,CCOC1COC2(CCN(Cc3ccc4c(c3)OCO4)CC2)C1 (stereo not given),6.94
14,CN(C)CCN1CCCC12CCN(C(=O)c1cnccn1)CC2,4.99
15,Cc1nc(NCCN2CCCC2=O)cc(C2CN(C(C)C)CCO2)n1 (stereo not given),3.88
16,CCc1cccc2cc(CNCCOC)c(=O)[nH]c12,1.47
17,Cc1nccn1[C@@H]1CC[C@@H](NC(=O)CCCn2cncn2)[C@H]1O,6.17
18,CC(=O)N1CCC2(CC1)CC(C(C)C)=NO2,8.74
19,CCC(C)(C)NC(=O)c1scnc1Cl,-0.47
20,CCc1ccc(C(NC(=O)CN(C)S(C)(=O)=O)C(C)(C)C)o1 (stereo not given),-1.76
21,O=C(CCc1ccco1)NS(=O)(=O)N1CCOc2ccccc21,6.07
22,COc1ccccc1NC(=O)c1ccc(C)n1C,1.42

row,SMILES,cytotoxicity at 10 µM [%]
1,Cc1cnn(CCNCC(=O)N2CCN(c3ncccn3)CC2)c1,-0.0264
2,CC(Nc1ccc(C#N)cc1F)c1cccc(S(N)(=O)=O)c1 (stereo not given),-3.86
3,Cc1cc(NC(=O)CNc2cccc(OC(F)F)c2C)n(C)n1,9.47
4,N#Cc1ccc(NCCC(=O)N2CCCc3ccccc32)nc1,-1.33
5,CCOc1cc(Cl)ccc1CNC(=O)N(C)CC(C)(C)O,-0.538
6,O=C1CCN(C(=O)C2(c3ccc(F)cc3)CCCC2)CCN1,-8.27
7,CCOCC(=O)NC1(c2nc(C)cs2)CCCC1,-12.7
8,Cc1cccc(NC(=O)[C@@H]2CCCN2Cc2ccc(C#N)cc2F)n1,-5.64
9,CN1CCC(N(Cc2ccccc2F)C(=O)NCc2ccncc2)CC1,-2.14
10,CCC(CC)c1cc(CNC(=O)N2CCN(CC)CC2)on1,-3.26
11,COc1ccccc1N1CCN(Cc2nc(C)c(C)o2)CC1,13.4
12,NC(=O)CN1CCC(NC(=O)N2CCCC2c2ccncc2)CC1 (stereo not given),10.5
13,N#CCCN(Cc1ccco1)C(=O)Cc1ccc(-n2cnnn2)cc1,3.23
14,CSCC(C)(O)CNc1ncccc1I (stereo not given),-2.36
15,CN(C)C(CNCc1nc(-c2ccsc2)no1)c1ccco1 (stereo not given),10.2
16,CC(CNCC1(S(C)(=O)=O)CCOCC1)c1ccc(F)cc1 (stereo not given),-5.06
17,COc1c(C(=O)N2CCC(CSc3ccccc3)C2)c(C)nn1C (stereo not given),25.6
18,Cc1ccsc1CNC(=O)c1ccc(N2CCNC2=O)cc1,1.79
19,Cc1nc(CN(C)C(=O)Nc2cnn(CC3CCCO3)c2)cs1 (stereo not given),5.53
20,COc1ccc(C(=O)Nc2cnn(CC(=O)NC3CCCC3)c2)c(O)c1,-14.8
21,CC(C)c1nnc2n1CC(CNCc1ccncc1)CC2 (stereo not given),-17.5
22,COc1ncccc1CN1Cc2nccn2CC(Cn2cccn2)C1 (stereo not given),-106

row,SMILES,cytotoxicity at 10 µM [%]
1,CCS(=O)(=O)N1CC[C@@H]2[C@H]1CCC(=O)N2CCOC,-104
2,CN(C)Cc1nc2c(o1)CN(C(=O)c1ccncc1F)C2,-114
3,O=C(O)c1cc2c(nc1-c1ccncc1)CCN(Cc1ccoc1)CC2,-70.9
4,COCC(=O)N1CCCC2(CCN(c3cncnc3)C2=O)C1 (stereo not given),-72.5
5,c1cnc(NCC2Cn3nnc(-c4ccoc4)c3CO2)nc1 (stereo not given),-76.1
6,O=C(c1ccco1)N1CCn2cc(CN3CCCC3)nc2C1,-78.9
7,NC(=O)N1CCC2(CC1)CN(c1ncccn1)CCO2,-75.1
8,CCNC(=O)c1c2c(N3CCN(C)CC3)ncnc2n2ccccc12,-74.8
9,O=C(c1ccnnc1)N1CC[C@H]2C[C@H](c3ccncn3)O[C@@H]2C1,-71.8
10,O=C(NCC1CC1)[C@H]1C[C@@H]2CCN(Cc3nccs3)C[C@@H]2O1,-1.7
11,O=c1[nH][nH]cc1-c1ccnc(NCCN2CCCC2)n1,2.89
12,N[C@H]1CN(C(=O)Cc2ccc(CO)cc2)C[C@@H]1C1CC1,-5.68
13,Cc1nn(C)c2ncnc(N3CCCC(OCc4cccnc4)C3)c12 (stereo not given),12.8
14,COCCN1CC2(CCCN(C(=O)CCCc3cccs3)C2)CCC1=O (stereo not given),-8.5
15,CCCN1CCC=C(C2c3nc[nH]c3CCN2C(=O)c2ccco2)C1 (stereo not given),1.33
16,COCCN1CCC2(CCC1=O)CN(c1ccnc(SC)n1)CCN2C (stereo not given),2.41
17,COc1ccc(N2CCN(CC[C@H](O)c3ccccc3)CC2=O)cc1,2.41
18,CCCn1cc(-c2cc(-c3cnc(OC)nc3)c(C#N)c(N)n2)c(C)n1,2.89
19,OC1(CNCc2noc(Cc3ccccc3)n2)CNCCOC1 (stereo not given),9.34
20,O=C(NCc1sc2ccccc2c1Cl)c1cc2n(n1)CCNC2,7.94
21,CCOC(=O)CC1CCCCN1C(=O)c1cnc(C)cn1 (stereo not given),0.957
22,CC(=O)NCCNCC1(O)CCCN(CCC2CCCCC2)C1=O (stereo not given),6.27

row,SMILES,cytotoxicity at 10 µM [%]
1,CSc1ccc(CCN2CCN([C@H]3CCCC[C@@H]3O)CC2)cc1,-3.38
2,CN(C)C(=O)NCC(=O)N(C)Cc1cc(-c2ccccc2)no1,1.14
3,OCC1COCCN(c2ncccc2C(F)(F)F)C1 (stereo not given),-9.34
4,CCc1ccc(OCC(=O)N2CCN(CC)CC2)cc1,6.15
5,Cn1ccnc1C1c2nc[nH]c2CCN1Cc1cccnc1 (stereo not given),0.0371
6,CN(C)CCNC(=O)c1cc2n(n1)CCN(C(=O)c1ccc[nH]1)C2,2.58
7,O=S1(=O)COCCN1Cc1ccc(Cl)c(F)c1,-11.6
8,COc1cccn(CC(=O)N(C)CCOc2cc(C)cc(C)c2)c1=O,-10.6
9,CSc1ncccc1C(=O)N1CCC(c2nc3c(C)cccc3[nH]2)CC1,-20
10,CC(=O)N1CCc2c(nc(-c3ccncc3)nc2N(C)CC(O)CO)C1 (stereo not given),-13.1
11,Cc1nccn1-c1cccc(C2CCCN2S(=O)(=O)c2cn(C)cn2)n1 (stereo not given),7.99
12,COc1c(C2CCCN2C(=O)c2scnc2C)c(C)nn1C (stereo not given),-1.49
13,Cc1ccc(OCC(=O)N2CCCC(n3nc(C)nc3C)C2)cc1 (stereo not given),-10.1
14,CCn1cnnc1CNC(=O)N1CCN(c2ccccc2Cl)CC1,-0.502
15,c1cc(CN2CCOC(Cn3cccn3)C2)c2c(c1)OCCO2 (stereo not given),-2.66
16,CCc1ccc(CNC(=O)NCc2nnc3n2CCC3)s1,2.12
17,CCCc1n[nH]c(C2CN(C(=O)CCc3cscn3)CCO2)n1 (stereo not given),-1.63
18,Cc1cc(NC(=O)CN2CCn3c(nnc3C3CC3)C2)on1,-9.92
19,COc1ccc(CN(C)C(=O)NCc2c(C)cc(C)[nH]c2=O)cc1,-1.13
20,CCN(CC)c1ccc(C(=O)N(C)Cc2c(C)noc2C)cn1,-5.38
21,CNC(=O)c1cccc(NC(=O)Cn2nc(-c3cccs3)oc2=O)c1,-8.28
22,O=C(NCCNc1ncccn1)c1ccc(-c2ccco2)[nH]c1=O,-3.29

row,SMILES,cytotoxicity at 10 µM [%]
1,CCN(C(=O)c1ccc(-n2ncc(C#N)c2N)cc1)C1CCCC1,-13
2,Cc1nn(C)c(N(C)C)c1CNC(C)COc1cccc(F)c1 (stereo not given),-4.96
3,CCn1cc(NC(=O)NCC(O)CN2CCc3ccccc3C2)cn1 (stereo not given),-4.33
4,CC(=O)Nc1nc(C(=O)N2CCCC2Cn2cc(C)cn2)cs1 (stereo not given),7.07
5,Cc1n[nH]c(C2CN(C(=O)c3cnc[nH]3)CCO2)n1 (stereo not given),-0.265
6,Cc1ncsc1CN1C[C@H](C(=O)N2CCCO2)[C@@H]2CCO[C@@H]2C1,-11.6
7,COc1ccc(CNC(C)Cn2cccn2)c(OC)c1OC (stereo not given),-8.17
8,CN(C)C(=O)CO[C@H]1CN(Cc2ccc(F)cc2)[C@@H]2CCCO[C@H]12,-22.3
9,O=C(c1cscn1)N1CCC2(CN(Cc3ccncc3)C2)C1,6.82
10,COCCNC(=O)[C@H]1CN(Cc2csc(C)n2)C[C@H]2OCC[C@@H]12,9.9
11,c1cnc(NCc2nnn3c2CN(Cc2cccs2)CCC3)nc1,10.1
12,COCCN1C[C@@H]2CN(Cc3ccc(C)s3)CCC[C@]2(C(=O)O)C1,-96.8
13,CN(C)C(=O)[C@H]1C[C@H]2OCC[C@H]2N(Cc2ccc3ccccc3n2)C1,-55.9
14,O=C([C@H]1CN(Cc2ccc(F)cc2)C[C@H]2OCC[C@@H]12)N1CCCO1,7.77
15,c1ccc(OCc2nnc3n2CCN(Cc2ccco2)C3)nc1,5.5
16,c1ccc(CN2CCc3ncnc(-c4cccnc4)c3CC2)nc1,-75.7
17,Cc1cccc(C(=O)N2CCC3(CCN(c4cnn(C)c4)C3=O)C2)n1 (stereo not given),5.05
18,Cc1ccc(N2CCO[C@H]3CN(Cc4nccs4)C[C@H]32)nn1,-94.7
19,Cc1nc(CO[C@H]2CN(C(=O)c3cnoc3C)[C@@H]3COC[C@H]23)cs1,-107
20,CCS(=O)(=O)NC[C@]12COC[C@H]1CN(Cc1cccnc1)C2,5.22
21,CCc1cc(NC2CCC(O)CC2)n2nc(C)c(C)c2n1 (stereo not given),-6.86
22,CCCn1nccc1NC(=O)CN1CCCC1c1cccn1C (stereo not given),-5.76
